Reference: ChEMBL document CHEMBL3046408, “Disease control effect of strevertenes produced by Streptomyces psammoticus against tomato fusarium wilt” (J Agric Food Chem, 2011)
Converted amounts (≈) assume the structure as drawn. The source made the active and inactive calls. The calls are words filed in the database; no cut-off is given here.

Tests used:
Cercospora canescens = assay: Antifungal activity against Cercospora canescens assessed as complete growth inhibition after 1 to 3 days by CLSI M38-A method; format: functional
Method in brief: (§1)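 Broth microdilution in 96-well plates following CLSI M38-A. Conidial suspensions were dispensed to a final (0.5-5) × 10^4 spores/mL, with compound at final 0.125 to 64 μg/mL. Plates were incubated at 28 °C for 1-3 days. MIC was read visually as the lowest concentration giving complete growth inhibition.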

Diaporthe citri = assay: Antifungal activity against Diaporthe citri assessed as complete growth inhibition after 1 to 3 days by CLSI M38-A method; format: functional
Method in brief: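 Broth microdilution following CLSI M38-A. Mycelial-fragment suspension of the fungus at a final (0.5-5) × 10^4 fragments/mL. Antibiotic added to final concentrations of 0.125 to 64 μg/mL. Incubated at 28 °C for 1-3 days. Wells read visually; MIC is the lowest concentration giving complete growth inhibition.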

Sclerotinia sclerotiorum = assay: Antifungal activity against Sclerotinia sclerotiorum assessed as complete growth inhibition after 1 to 3 days by CLSI M38-A method; format: functional
Method in brief: (§2)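 CLSI M38-A microdilution in 96-well plates, inoculated with mycelial-fragment suspensions at a final (0.5-5) × 10^4 fragments/mL. Compound was added at final concentrations from 0.125 to 64 μg/mL. After 1-3 days at 28 °C, MIC was scored by eye as the lowest concentration completely inhibiting growth.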

Solanum lycopersicum = assay: Phytotoxicity in Solanum lycopersicum (tomato) plants upto 500 ug/mL; format: organism-based; conditions: in vivo
Aspergillus oryzae = assay: Antifungal activity against Aspergillus oryzae assessed as complete growth inhibition after 1 to 3 days by CLSI M38-A method; format: functional; method in brief: as §1
[1] = tested on: Colletotrichum gloeosporioides; assay: Antifungal activity against Colletotrichum gloeosporioides assessed as complete growth inhibition after 1 to 3 days by CLSI M38-A method; format: functional; method in brief: as §1
Rhizoctonia solani = assay: Antifungal activity against Rhizoctonia solani assessed as complete growth inhibition after 1 to 3 days by CLSI M38-A method; format: functional; method in brief: as §2
[2] = tested on: Fusarium oxysporum f. sp. cucumerinum; assay: Antifungal activity against Fusarium oxysporum f.sp. cucumerinum assessed as complete growth inhibition after 1 to 3 days by CLSI M38-A method; format: functional; method in brief: as §1
[3] = tested on: Fusarium oxysporum f. sp. lycopersici; assay: Antifungal activity against Fusarium oxysporum f.sp. lycopersici JCM 12575 in tomato plants assessed as inhibition of Fusarium wilt disease severity at 1 ug/mL measured after 10 days of inoculation under green house condition; format: functional, organism-based
Method in brief: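 Greenhouse assay. F. oxysporum f.sp. lycopersici JCM 12575 was grown in Czapek Dox broth at 28 °C for 14 days, and the inoculum was 2 × 10^6 conidia/mL. Wounded tomato seedling roots were dipped for 10 min, potted, and soil-drenched with 5 mL of compound (1, 10, 100, 500 μg/mL); controls received sterile water. Plants spent 24 h in a 28 °C dew chamber, then went to the greenhouse. Disease severity was scored 0-5 at 10 days post-inoculation.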

Ilyonectria destructans = assay: Antifungal activity against Ilyonectria radicicola assessed as complete growth inhibition after 1 to 3 days by CLSI M38-A method; format: functional; method in brief: as §1
Colletotrichum coccodes = assay: Antifungal activity against Colletotrichum cocodes assessed as complete growth inhibition after 1 to 3 days by CLSI M38-A method; format: functional; method in brief: as §1
[4] = tested on: Colletotrichum orbiculare; assay: Antifungal activity against Colletotrichum orbiculare assessed as complete growth inhibition after 1 to 3 days by CLSI M38-A method; format: functional; method in brief: as §1
Alternaria mali = assay: Antifungal activity against Alternaria mali assessed as complete growth inhibition after 1 to 3 days by CLSI M38-A method; format: functional; method in brief: as §1
Alternaria brassicicola = assay: Antifungal activity against Alternaria brassicola assessed as complete growth inhibition after 1 to 3 days by CLSI M38-A method; format: functional; method in brief: as §1
[5] = tested on: Fusarium oxysporum f. sp. lycopersici; assay: Antifungal activity against Fusarium oxysporum f.sp. lycopersici assessed as complete growth inhibition after 1 to 3 days by CLSI M38-A method; format: functional; method in brief: as §1

| SMILES | MIC (Cercospora canescens) | MIC (Diaporthe citri) | MIC (Sclerotinia sclerotiorum) | Activity (Solanum lycopersicum) | MIC (Aspergillus oryzae) | MIC [1] | MIC (Rhizoctonia solani) | MIC [2] | inhibition [3] | MIC (Ilyonectria destructans) | MIC (Colletotrichum coccodes) | MIC [4] | MIC (Alternaria mali) | MIC (Alternaria brassicicola) | MIC [5] |
| --- | --- | --- | --- | --- | --- | --- | --- | --- | --- | --- | --- | --- | --- | --- | --- |
| C[C@H]1/C=C/C=C/C=C/C=C/C=C/[C@@H](O)[C@H](C(=O)O)[C@H](O)C[C@H](O)CCC[C@H](O)C[C@H](O)C[C@H](O)[C@@H](C)C(=O)O[C@@H]1C [STREVERTENE A] | 16 µg/mL (≈ 27.6 µM) | 32 µg/mL (≈ 55.1 µM) | 8 µg/mL (≈ 13.8 µM) | Non-toxic | 16 µg/mL (≈ 27.6 µM) | 8 µg/mL (≈ 13.8 µM) | > 64 µg/mL | 16 µg/mL (≈ 27.6 µM) | Active | 16 µg/mL (≈ 27.6 µM) | 8 µg/mL (≈ 13.8 µM) | 8 µg/mL (≈ 13.8 µM) | 16 µg/mL (≈ 27.6 µM) | > 64 µg/mL | 16 µg/mL (≈ 27.6 µM) |
| CC[C@H]1C(=O)O[C@H](C)[C@@H](C)/C=C/C=C/C=C/C=C/C=C/[C@@H](O)[C@H](C(=O)O)[C@H](O)C[C@H](O)CCC[C@H](O)C[C@H](O)C[C@@H]1O [STREVERTENE B] | 32 µg/mL (≈ 53.8 µM) | 32 µg/mL (≈ 53.8 µM) | 8 µg/mL (≈ 13.5 µM) | Non-toxic | 10 µg/mL (≈ 16.8 µM) | 8 µg/mL (≈ 13.5 µM) | > 64 µg/mL | 8 µg/mL (≈ 13.5 µM) | Active | 16 µg/mL (≈ 26.9 µM) | 8 µg/mL (≈ 13.5 µM) | 4 µg/mL (≈ 6.73 µM) | 16 µg/mL (≈ 26.9 µM) | > 64 µg/mL | 8 µg/mL (≈ 13.5 µM) |
